Data: ChEMBL document CHEMBL3286396, “Discovery and Synthesis of C-Nucleosides as Potential New Anti-HCV Agents” (ACS Med Chem Lett, 2014)

Tests used:
[1] = tested on: Hepatitis C virus; assay: Antiviral activity against Hepatitis C virus genotype 1b infected in human HuH7 cells assessed as inhibition of subgenomic replicon RNA replication after 72 hrs by luciferase reporter assay; assay type: functional, cell-based, Hepacivirus hominis; conditions: Huh-7, 72 h
[2] = Cytotoxicity against human HuH7 cells by MTT assay; assay type: cell-based, Huh-7
Procedure, shortened: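 Huh-7-derived HCV replicon cell lines were used, with MTT as the vital dye read-out.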

[3] = Inhibition of N-terminal His6-tagged Hepatitis C virus genotype 1b isolate Con1 NS5B RNA-dependent RNA polymerase activity by plate reader analysis
[4] = tested on: Hepatitis C virus; assay: Antiviral activity against Hepatitis C virus assessed as inhibition of subgenomic replicon RNA replication; assay type: functional, organism-based, Hepacivirus hominis
[5] = Inhibition of Hepatitis C virus NS5B RNA-dependent RNA polymerase activity; parameters: species or system Hepacivirus hominis
[6] = target: T1, DNA polymerase alpha catalytic subunit (Homo sapiens, UniProt P09884); assay: Inhibition of human DNA polymerase alpha
T1 sequence (P09884 whole entry): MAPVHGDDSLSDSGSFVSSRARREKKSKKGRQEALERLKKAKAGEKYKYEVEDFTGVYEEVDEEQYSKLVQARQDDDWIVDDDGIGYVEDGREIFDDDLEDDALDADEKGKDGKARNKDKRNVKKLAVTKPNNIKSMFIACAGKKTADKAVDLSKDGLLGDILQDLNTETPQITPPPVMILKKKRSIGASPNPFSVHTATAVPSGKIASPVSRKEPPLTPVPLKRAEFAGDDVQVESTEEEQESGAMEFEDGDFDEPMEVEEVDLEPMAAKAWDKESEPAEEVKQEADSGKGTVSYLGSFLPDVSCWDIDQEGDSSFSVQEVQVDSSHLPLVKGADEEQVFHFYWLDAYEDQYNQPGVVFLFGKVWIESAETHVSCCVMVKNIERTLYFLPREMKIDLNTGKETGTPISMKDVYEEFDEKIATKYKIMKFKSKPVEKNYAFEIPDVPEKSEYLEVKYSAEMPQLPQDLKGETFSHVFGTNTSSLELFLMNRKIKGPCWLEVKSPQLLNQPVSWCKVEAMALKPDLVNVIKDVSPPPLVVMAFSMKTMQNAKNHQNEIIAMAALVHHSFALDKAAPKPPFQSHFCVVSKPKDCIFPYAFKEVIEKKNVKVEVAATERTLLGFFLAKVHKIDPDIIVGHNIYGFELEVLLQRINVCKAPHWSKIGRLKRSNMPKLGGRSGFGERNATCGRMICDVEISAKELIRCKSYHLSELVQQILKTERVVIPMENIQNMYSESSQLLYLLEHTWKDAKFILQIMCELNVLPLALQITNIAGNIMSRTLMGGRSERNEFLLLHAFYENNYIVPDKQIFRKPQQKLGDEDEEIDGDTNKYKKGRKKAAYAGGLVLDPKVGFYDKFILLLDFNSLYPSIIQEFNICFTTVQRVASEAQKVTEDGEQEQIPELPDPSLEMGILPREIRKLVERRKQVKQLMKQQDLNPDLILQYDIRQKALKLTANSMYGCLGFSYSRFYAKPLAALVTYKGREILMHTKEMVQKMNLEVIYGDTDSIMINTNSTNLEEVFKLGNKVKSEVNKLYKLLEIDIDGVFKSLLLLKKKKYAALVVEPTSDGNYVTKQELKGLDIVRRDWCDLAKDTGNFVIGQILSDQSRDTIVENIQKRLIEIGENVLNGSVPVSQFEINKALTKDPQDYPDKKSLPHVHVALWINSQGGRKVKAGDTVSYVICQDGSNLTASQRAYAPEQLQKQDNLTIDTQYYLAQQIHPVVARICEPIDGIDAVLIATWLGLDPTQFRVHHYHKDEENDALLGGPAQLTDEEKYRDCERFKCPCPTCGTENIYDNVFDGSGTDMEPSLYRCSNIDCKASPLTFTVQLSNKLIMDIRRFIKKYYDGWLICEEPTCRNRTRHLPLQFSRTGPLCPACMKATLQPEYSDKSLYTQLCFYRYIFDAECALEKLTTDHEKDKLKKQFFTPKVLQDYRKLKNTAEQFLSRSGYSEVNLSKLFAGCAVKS
Procedure, shortened: (§1)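 The nucleoside was tested in its triphosphate form against human DNA polymerases α, β and γ.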

[7] = target: DNA polymerase beta (Homo sapiens, UniProt P06746); assay: Inhibition of human DNA polymerase beta; procedure, shortened: as §1
[8] = target: T2, DNA polymerase subunit gamma-1 (Homo sapiens, UniProt P54098); assay: Inhibition of human DNA polymerase gamma; procedure, shortened: as §1
T2 sequence (P54098 whole entry): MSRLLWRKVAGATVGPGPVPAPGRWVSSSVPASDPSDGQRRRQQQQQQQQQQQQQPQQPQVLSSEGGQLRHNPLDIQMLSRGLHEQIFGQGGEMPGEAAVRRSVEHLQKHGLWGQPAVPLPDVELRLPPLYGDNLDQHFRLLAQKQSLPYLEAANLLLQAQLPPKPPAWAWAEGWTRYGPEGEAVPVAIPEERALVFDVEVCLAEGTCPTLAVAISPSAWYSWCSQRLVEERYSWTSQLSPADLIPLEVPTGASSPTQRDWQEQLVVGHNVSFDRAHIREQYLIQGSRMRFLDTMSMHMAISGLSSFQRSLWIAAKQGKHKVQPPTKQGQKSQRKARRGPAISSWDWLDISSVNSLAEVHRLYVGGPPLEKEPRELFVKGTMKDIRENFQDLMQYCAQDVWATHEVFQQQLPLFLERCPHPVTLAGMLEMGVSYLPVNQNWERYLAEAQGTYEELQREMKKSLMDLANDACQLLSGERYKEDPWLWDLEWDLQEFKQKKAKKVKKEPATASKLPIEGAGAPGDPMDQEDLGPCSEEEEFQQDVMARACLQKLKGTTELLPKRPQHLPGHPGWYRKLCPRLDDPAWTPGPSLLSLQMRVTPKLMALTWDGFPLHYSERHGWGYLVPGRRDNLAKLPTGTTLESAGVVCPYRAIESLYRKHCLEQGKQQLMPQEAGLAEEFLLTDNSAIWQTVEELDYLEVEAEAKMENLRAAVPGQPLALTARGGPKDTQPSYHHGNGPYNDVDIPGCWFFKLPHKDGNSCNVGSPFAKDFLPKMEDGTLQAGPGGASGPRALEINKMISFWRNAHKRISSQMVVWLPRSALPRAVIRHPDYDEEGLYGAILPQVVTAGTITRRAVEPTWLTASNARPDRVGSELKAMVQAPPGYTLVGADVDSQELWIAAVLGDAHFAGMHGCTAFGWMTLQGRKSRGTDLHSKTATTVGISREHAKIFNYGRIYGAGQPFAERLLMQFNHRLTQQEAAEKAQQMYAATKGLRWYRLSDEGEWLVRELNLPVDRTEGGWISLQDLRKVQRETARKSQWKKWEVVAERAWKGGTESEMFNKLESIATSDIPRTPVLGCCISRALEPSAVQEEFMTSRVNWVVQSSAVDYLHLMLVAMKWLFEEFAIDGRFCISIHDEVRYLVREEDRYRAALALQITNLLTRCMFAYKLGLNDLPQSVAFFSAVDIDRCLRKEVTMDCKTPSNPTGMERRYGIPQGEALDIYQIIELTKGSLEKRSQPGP

Row | SMILES | EC50 [1] [µM] | IC50 [3] [µM] | EC50 [4] [µM] | CC50 [2] [µM] | also measured
1 | C[C@@]1(O)[C@H](O)[C@@H](CO)O[C@H]1c1ccc2c(=O)[nH]c(N)nn12 | > 100 | 0.21 | – | > 100 | –
2 | C[C@@]1(O)[C@H](O)[C@@H](CO)O[C@H]1n1ccc2c(N)ncnc21 [BETA-2'-C-METHYL-7-DEAZA-ADENOSINE] | 0.2 | 0.2 | 0.3 | > 100 | IC50 [5]: 0.07 µM
3 | C[C@@]1(O)[C@H](O)[C@@H](CO)O[C@H]1n1cnc2c(=O)[nH]c(N)nc21 [2'-B-METHYL-GUANOSINE] | – | – | 2 | – | –
4 | C[C@@]1(O)[C@H](O)[C@@H](CO)O[C@H]1n1ccc2c(O)nc(N)nc21 | – | – | > 50 | – | –
5 | C[C@@]1(O)[C@H](O)[C@@H](COP(=O)(O)OP(=O)(O)OP(=O)(O)O)O[C@H]1c1ccc2c(N)ncnn12 | – | – | – | – | IC50 [6]: > 100 µM; IC50 [7]: > 100 µM; IC50 [8]: > 100 µM

More lines, main results first:

Row | EC50 [1] [µM] | IC50 [3] [µM] | EC50 [4] [µM] | SMILES | CC50 [2] [µM] | also measured
6 | > 100 | 33 | – | C[C@@]1(O)[C@H](O)[C@@H](CO)O[C@H]1c1cnn2c(N)ncnc12 | > 100 | –
7 | 1.3 | 0.55 | – | C[C@@]1(O)[C@H](O)[C@@H](CO)O[C@H]1c1cnc2c(N)ncnn12 | 34 | –
8 | > 100 | 0.31 | – | C[C@@]1(O)[C@H](O)[C@@H](CO)O[C@H]1c1cnc2c(=O)[nH]c(N)nn12 | > 100 | –
